Where a SMILES comes first, the peptide text is derived from it. [ ]: non-standard residue; d: D form. The star is where a group is joined. Arg(NO2) = N=C(NCCC[C@H](N)C(=O)O)N[N+](=O)[O-]; Boc = CC(C)(C)OC(=O)*; Bz = O=C(c1ccccc1)*; NHOH = ON*
Tests used:
[1] = target: 72 kDa type IV collagenase (Homo sapiens, UniProt P08253); assay: Inhibition of MMP2 by spectrophotometry
Outline: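 Gelatinase A (MMP-2) with an in-house synthesized substrate and inhibitor, all in 50 mmol/L sodium borate pH 8.5, incubated 30 min at 37 °C. 0.03% TNBS then added and incubated a further 20 min. Absorbance read at 450 nm.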

Aminopeptidase N = target: T1, Aminopeptidase N (Sus scrofa, UniProt P15145); assay: Inhibition of APN from pig kidney microsomes by spectrophotometry; assay type: tissue-based
T1 sequence (P15145 whole entry): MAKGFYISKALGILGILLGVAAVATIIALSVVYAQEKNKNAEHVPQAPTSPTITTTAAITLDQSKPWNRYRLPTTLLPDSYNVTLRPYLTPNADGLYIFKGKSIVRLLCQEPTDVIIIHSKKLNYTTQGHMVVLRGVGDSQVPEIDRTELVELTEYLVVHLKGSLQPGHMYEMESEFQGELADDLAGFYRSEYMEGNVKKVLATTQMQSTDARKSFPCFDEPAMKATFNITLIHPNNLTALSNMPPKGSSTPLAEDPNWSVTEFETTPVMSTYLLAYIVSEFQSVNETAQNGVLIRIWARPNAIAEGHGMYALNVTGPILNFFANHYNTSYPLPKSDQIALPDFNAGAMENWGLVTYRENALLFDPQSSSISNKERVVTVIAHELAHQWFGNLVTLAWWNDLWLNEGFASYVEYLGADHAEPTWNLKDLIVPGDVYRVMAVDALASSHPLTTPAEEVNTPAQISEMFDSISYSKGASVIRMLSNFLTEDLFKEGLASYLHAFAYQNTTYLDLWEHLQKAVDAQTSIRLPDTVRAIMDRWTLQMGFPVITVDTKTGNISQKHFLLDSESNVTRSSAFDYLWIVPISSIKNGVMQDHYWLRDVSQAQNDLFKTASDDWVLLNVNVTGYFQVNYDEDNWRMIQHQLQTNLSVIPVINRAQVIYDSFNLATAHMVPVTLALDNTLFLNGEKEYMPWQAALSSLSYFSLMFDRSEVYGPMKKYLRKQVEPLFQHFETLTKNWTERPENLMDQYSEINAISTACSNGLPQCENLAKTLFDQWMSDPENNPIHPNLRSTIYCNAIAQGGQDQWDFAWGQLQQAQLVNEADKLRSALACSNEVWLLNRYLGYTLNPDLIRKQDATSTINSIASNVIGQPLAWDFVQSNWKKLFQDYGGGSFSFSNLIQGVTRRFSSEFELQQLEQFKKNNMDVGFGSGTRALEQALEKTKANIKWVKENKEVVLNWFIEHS

72 kDa type IV collagenase, sequence (P08253 whole entry): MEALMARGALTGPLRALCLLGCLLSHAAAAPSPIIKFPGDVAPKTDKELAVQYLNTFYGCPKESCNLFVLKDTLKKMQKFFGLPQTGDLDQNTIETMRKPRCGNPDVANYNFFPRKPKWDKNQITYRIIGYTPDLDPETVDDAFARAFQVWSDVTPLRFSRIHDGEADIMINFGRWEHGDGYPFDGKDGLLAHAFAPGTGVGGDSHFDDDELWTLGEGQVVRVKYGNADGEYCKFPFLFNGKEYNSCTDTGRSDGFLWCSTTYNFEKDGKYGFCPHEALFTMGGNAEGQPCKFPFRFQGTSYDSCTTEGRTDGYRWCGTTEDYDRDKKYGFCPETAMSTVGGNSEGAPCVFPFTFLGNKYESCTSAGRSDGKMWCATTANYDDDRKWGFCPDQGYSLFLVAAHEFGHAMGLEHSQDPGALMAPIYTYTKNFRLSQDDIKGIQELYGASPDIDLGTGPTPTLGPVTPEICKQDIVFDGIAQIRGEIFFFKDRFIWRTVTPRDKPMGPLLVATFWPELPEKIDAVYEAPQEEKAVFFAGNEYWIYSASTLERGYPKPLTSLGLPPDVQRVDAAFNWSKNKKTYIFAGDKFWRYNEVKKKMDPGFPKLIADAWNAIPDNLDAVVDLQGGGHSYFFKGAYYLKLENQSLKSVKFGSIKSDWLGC

SMILES	IC50 [1] [µM]	IC50 (Aminopeptidase N) [µM]
CC(C)C[C@H](NC(=O)OC(C)(C)C)C(=O)N[C@@H](CCCNC(N)=N[N+](=O)[O-])C(=O)NO	5680	334
CC(C)C[C@H](N)C(=O)N[C@@H](CCCNC(=N)N[N+](=O)[O-])C(=O)NO	5310	–
CSCCC[C@H](N)C(=O)N[C@@H](CCCNC(=N)N[N+](=O)[O-])C(=O)NO	4200	–
CC(C)C[C@H](NC(=O)c1ccc(Cl)cc1Cl)C(=O)N[C@@H](CCCNC(N)=N[N+](=O)[O-])C(=O)NO	1540	7.2
N=C(NCCC[C@H](NC(=O)[C@H](Cc1ccccc1)NC(=O)c1ccc(Cl)cc1Cl)C(=O)NO)N[N+](=O)[O-]	8140	4.3
COc1ccc(C(=O)N[C@@H](C)C(=O)N[C@@H](CCCNC(N)=N[N+](=O)[O-])C(=O)NO)cc1	8970	16.3
C[C@H](NC(=O)c1ccc(Cl)cc1Cl)C(=O)N[C@@H](CCCNC(N)=N[N+](=O)[O-])C(=O)NO	1760	31.4
CC(C)[C@H](NC(=O)c1ccccc1I)C(=O)N[C@@H](CCCNC(N)=N[N+](=O)[O-])C(=O)NO	1780	6.7
CC(C)C[C@H](NC(=O)c1ccccc1Cl)C(=O)N[C@@H](CCCNC(N)=N[N+](=O)[O-])C(=O)NO	630	4.8
CC(C)C[C@H](NC(=O)OC(C)(C)C)C(=O)N[C@@H](C)C(=O)N[C@@H](CCCNC(N)=N[N+](=O)[O-])C(=O)NO (Boc-Leu-Ala-[Arg(NO2)]-{NHOH})	2900	39.5
CC(C)C[C@H](NC(=O)OC(C)(C)C)C(=O)NCC(=O)N[C@@H](CCCNC(N)=N[N+](=O)[O-])C(=O)NO (Boc-Leu-Gly-[Arg(NO2)]-{NHOH})	2980	25.2
CSCC[C@H](NC(=O)OC(C)(C)C)C(=O)N[C@@H](CCCNC(=N)N[N+](=O)[O-])C(=O)NO (Boc-Met-[Arg(NO2)]-{NHOH})	1940	132
CC(C)C[C@H](NC(=O)[C@H](Cc1ccccc1)NC(=O)OC(C)(C)C)C(=O)N[C@@H](CCCNC(=N)N[N+](=O)[O-])C(=O)NO (Boc-Phe-Leu-[Arg(NO2)]-{NHOH})	407	8.4
CC(C)[C@H](NC(=O)[C@H](Cc1ccccc1)NC(=O)OC(C)(C)C)C(=O)N[C@@H](CCCNC(=N)N[N+](=O)[O-])C(=O)NO (Boc-Phe-Val-[Arg(NO2)]-{NHOH})	447	33.1
CC(C)(C)OC(=O)N1CCC[C@H]1C(=O)N[C@@H](Cc1ccccc1)C(=O)N[C@@H](CCCNC(=N)N[N+](=O)[O-])C(=O)NO (Boc-Pro-Phe-[Arg(NO2)]-{NHOH})	7900	1340
CC(C)(C)OC(=O)N1CCC[C@H]1C(=O)N1CCC[C@H]1C(=O)N[C@@H](CCCNC(=N)N[N+](=O)[O-])C(=O)NO (Boc-Pro-Pro-[Arg(NO2)]-{NHOH})	8360	42.1
CC(C)(C)OC(=O)N1CCC[C@H]1C(=O)N[C@@H](Cc1ccc(O)cc1)C(=O)N[C@@H](CCCNC(=N)N[N+](=O)[O-])C(=O)NO (Boc-Pro-Tyr-[Arg(NO2)]-{NHOH})	4520	436
CC(C)[C@H](NC(=O)OC(C)(C)C)C(=O)N[C@@H](CCCNC(N)=N[N+](=O)[O-])C(=O)NO (Boc-Val-[Arg(NO2)]-{NHOH})	3460	201
N=C(NCCC[C@H](NC(=O)[C@H](Cc1ccccc1)NC(=O)c1ccccc1)C(=O)NO)N[N+](=O)[O-] (Bz-Phe-[Arg(NO2)]-{NHOH})	1650	4.2
CC(C)C[C@H](N)C(=O)N[C@@H](C)C(=O)N[C@@H](CCCNC(N)=N[N+](=O)[O-])C(=O)NO (H-Leu-Ala-[Arg(NO2)]-{NHOH})	1710	–
CC(C)C[C@H](N)C(=O)NCC(=O)N[C@@H](CCCNC(N)=N[N+](=O)[O-])C(=O)NO (H-Leu-Gly-[Arg(NO2)]-{NHOH})	3630	–
CC(C)C[C@H](NC(=O)[C@@H](N)Cc1ccccc1)C(=O)N[C@@H](CCCNC(=N)N[N+](=O)[O-])C(=O)NO (H-Phe-Leu-[Arg(NO2)]-{NHOH})	514	–
CC(C)[C@H](NC(=O)[C@@H](N)Cc1ccccc1)C(=O)N[C@@H](CCCNC(N)=N[N+](=O)[O-])C(=O)NO (H-Phe-Val-[Arg(NO2)]-{NHOH})	3160	98.6
NC(=N[N+](=O)[O-])NCCC[C@H](NC(=O)[C@H](Cc1ccccc1)NC(=O)[C@@H]1CCCN1)C(=O)NO (H-Pro-Phe-[Arg(NO2)]-{NHOH})	8050	364
N=C(NCCC[C@H](NC(=O)[C@@H]1CCCN1C(=O)[C@@H]1CCCN1)C(=O)NO)N[N+](=O)[O-] (H-Pro-Pro-[Arg(NO2)]-{NHOH})	8610	65.2
N=C(NCCC[C@H](NC(=O)[C@H](Cc1ccc(O)cc1)NC(=O)[C@@H]1CCCN1)C(=O)NO)N[N+](=O)[O-] (H-Pro-Tyr-[Arg(NO2)]-{NHOH})	7590	248
CC(C)[C@H](N)C(=O)N[C@@H](CCCNC(N)=N[N+](=O)[O-])C(=O)NO (H-Val-[Arg(NO2)]-{NHOH})	428	–
CC(C)C[C@H](NC(=O)[C@@H](O)[C@H](N)Cc1ccccc1)C(=O)O [UBENIMEX]	253	–

Source: ChEMBL document CHEMBL1157708, “Design, synthesis and primary activity assay of bi- or tri-peptide analogues with the scaffold l-arginine as amino-peptidase N/CD13 inhibitors” (Bioorg Med Chem, 2010)
